Activity calls are given as the source filed them.
What was measured:
[1] = system: Severe acute respiratory syndrome-related coronavirus; test: Inhibition of SARS coronavirus nsP13 helicase activity expressed in Escherichia coli Rosetta assessed inhibition of DNA unwinding activity at 10 uM by FRET assay
Method in brief: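 FRET dsDNA-unwinding assay using fluorescein/TAMRA-labelled duplex. When nsP13 unwinds the duplex, fluorescein emission is unquenched. Compound was added to the unwinding reaction at 10 µM, and fluorescence was read at 535 nm.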

[2] = system: Hepacivirus hominis; test: Inhibition of HCV NS3 helicase overexpressed in Escherichia coli BL21(DE3) assessed as inhibition of DNA unwinding activity at 10 uM by FRET assay
[3] = system: Hepacivirus hominis; test: Inhibition of HCV NS3 helicase ATP hydrolysis activity overexpressed in Escherichia coli BL21(DE3) assessed as inhibition of inorganic phosphate release by AM/MG-based colometric analysis in the presence of M13 ssDNA

Measured: inhibition

C=C1CC[C@@H]2[C@](C)(CCC[C@]2(C)C(=O)O)[C@H]1CCc1ccoc1
inactive: [1] | [2] | [3]

O=C1C[C@@H](c2ccc(O)cc2)Oc2cc(O)cc(O)c21
inactive: [1] | [2] | [3]

O=C(/C=C/c1ccccc1)NCCCCNC(=O)Cc1ccc(O)cc1
inactive: [1] | [2] | [3]

C=C(C)[C@@H](C)CC[C@@H](C)[C@H]1CC[C@@]2(C)[C@@H]3CC[C@H]4C(C)(C)C(=O)CC[C@]4(C)C3=CC[C@]12C
inactive: [1] | [2] | [3]

O=c1c(-c2ccc(O)cc2)coc2cc(O[C@@H]3O[C@H](CO)[C@@H](O)[C@H](O)[C@H]3O)ccc12
inactive: [1] | [2] | [3]

CC1(C)CC[C@]2(C(=O)O)CC[C@]3(C)C(=CC[C@@H]4[C@@]5(C)CC[C@H](O)C(C)(C)[C@@H]5CC[C@]43C)[C@@H]2C1
inactive: [1] | [2] | [3]

C=C1CC[C@@H]2[C@H]([C@H]3[C@H]1CC[C@]3(C)O)C2(C)C
inactive: [1] | [2] | [3]

Cc1cc(=O)c2c(O)c3c(cc2o1)OC(C)(C)[C@@H](O[C@H]1O[C@@H](CO)[C@H](O)[C@@H](O)[C@@H]1O)C3
inactive: [1] | [2] | [3]

COc1c2c(cc3oc(C)cc(=O)c13)OC(C(C)(C)O)C2 (configuration not stated)
inactive: [1] | [2] | [3]

C[C@@H]1O[C@@H](O[C@H]2[C@H](Oc3cc(O)c4c(c3)O[C@H](c3ccc(O)cc3)CC4=O)O[C@H](CO)[C@@H](O)[C@@H]2O)[C@H](O)[C@H](O)[C@H]1O
inactive: [1] | [2] | [3]

COc1ccc(/C=C/C(=O)O[C@H]2[C@@H]3C=CO[C@@H](O[C@@H]4O[C@H](CO)[C@@H](O)[C@H](O)[C@H]4O)[C@@H]3[C@@]3(CO)O[C@@H]23)cc1O
inactive: [1] | [2] | [3]

CC[C@H](CC[C@@H](C)[C@H]1CC[C@H]2[C@@H]3CC=C4C[C@@H](O[C@@H]5O[C@H](CO)[C@@H](O)[C@H](O)[C@H]5O)CC[C@]4(C)[C@H]3CC[C@]12C)C(C)C
inactive: [1] | [2] | [3]

CC(C)=CCC[C@](C)(O[C@@H]1O[C@H](CO[C@@H]2O[C@H](CO)[C@@H](O)[C@H](O)[C@H]2O)[C@@H](O)[C@H](O)[C@H]1O)[C@H]1CC[C@]2(C)[C@@H]1[C@H](O)C[C@@H]1[C@@]3(C)CC[C@H](O[C@@H]4O[C@H](CO)[C@@H](O)[C@H](O)[C@H]4O[C@@H]4O[C@H](CO)[C@@H](O)[C@H](O)[C@H]4O)C(C)(C)[C@@H]3CC[C@]12C
inactive: [1] | [2] | [3]

C[C@H]1C(=O)CC[C@@H]2[C@]1(C)CC[C@H]1[C@@]2(C)CC[C@@]2(C)[C@@H]3CC(C)(C)CC[C@]3(C)CC[C@]12C
inactive: [1] | [2] | [3]
